Activity calls are given as the source filed them. The rule behind the calls is not given here.

The subject of test [1] is NKT. The test can be described thus: Immunostimulatory activity in activated NKT cells assessed as induction of cell proliferation in presence of mAb directed CD1d molecules. The class given is functional, cell-based.
The test system of test [2] is NKT. The test can be described thus: Immunostimulatory activity in activated NKT cells assessed as induction of IL-4 production. The class given is functional, cell-based.
Test [3] is filed under the species Mus musculus. The test can be described thus: Immunostimulatory activity in BALB/c mouse B cells assessed as induction of cell proliferation at 0.001 ug/ml after 3 days by [3H]-thymidine incorporation assay relative to Pam2CAG. Type of test: functional. The procedure, abridged: (§1)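 B cells were purified from female BALB/c spleens by negative selection (anti-CD11b, GR1, CD4 and CD8 mAbs plus magnetic beads; >90% B cells) and seeded at 1×10^5/well. Culture was in RPMI 1640 with 10% FCS, gentamicin, 10 mM HEPES and 0.05 mM 2-mercaptoethanol, across increasing agonist doses. [3H]-thymidine was added at 48 h and cells harvested 18 h later. Stimulation index = mean cpm stimulated / unstimulated; triplicates.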
(In general: Incorporation of labelled thymidine or its analogues reports DNA synthesis.)

In test [4] the target is Toll-like receptor 2 (Homo sapiens) (UniProt O60603). The test can be described thus: Agonist activity at TLR2 in human HEK-Blue-2 cells. Type of test: functional, cell-based.
The species entered for test [5] is Mus musculus. The test can be described thus: Immunostimulatory activity in BALB/c mouse B cells assessed as induction of cell proliferation at 0.001 ug/ml after 3 days by [3H]-thymidine incorporation assay relative to Pam3CAG. The class given is functional. The procedure, abridged: as §1
For test [6], the species on record is Mus musculus. The test can be described thus: Immunostimulatory activity in BALB/c mouse splenocytes assessed as induction of TNFalpha secretion after 30 hrs by double-sandwich ELISA. Type of test: functional. To be noted: Splenocyte. A digest of the protocol:
(§2)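 BALB/c splenocytes (2×10^5/well) were exposed to increasing agonist doses in supplemented RPMI 1640. Supernatants were collected at 30 h, stored at −20 °C, and assayed by double-sandwich ELISA. Values are pg/mL, mean of duplicates; detection limit 15 pg/mL for both IL-6 and TNF-α.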

The target in test [7] is Toll-like receptor 2 (Homo sapiens) (UniProt O60603). The test can be described thus: Agonist activity at TLR2 in human THP1-Blue-CD14 cells transfected with pSEAP-NF-kappaB assessed as secreted embryonic alkaline phosphatase activity treated with PBS containing 2% DMSO formulation after 19 hrs by quanti-blue colorimetric assay. As to conditions: THP-1. The class given is functional, cell-based.

Test [8] shares this target. The test can be described thus: Agonist activity at TLR2 in human THP1-Blue-CD14 cells transfected with pSEAP-NF-kappaB assessed as secreted embryonic alkaline phosphatase activity after 19 hrs by quanti-blue colorimetric assay relative to 0.1 uM of Pam2CAG. The class given is functional, cell-based. As to conditions: THP-1. The procedure, abridged:
(§3)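 THP1-Blue-CD14 cells were grown in RPMI 1640 with glucose (4.5 mg/mL) and 10% endotoxin-free FBS at 37 °C, 5% CO2. They were plated at 1.5×10^6 cells/mL and exposed to compounds formulated in PC/PG/Chol liposomes for 19 h at 37 °C. Supernatant was then mixed with Quanti-Blue reagent for 2 h at 37 °C and OD read at 595 nm. Controls were LPS (positive) and blank PC/PG/cholesterol (80/20/50) liposomes (negative); triplicates.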

Test [9] has as its system NKT. The test can be described thus: Immunostimulatory activity in activated NKT cells assessed as induction of IFNgamma production. Type of test: functional, cell-based.
Test [10] can be described thus: Induction of dendritic cell maturation in mouse D1 cells assessed as upregulation of CD40, CD54, CD80 and CD86 expression at 2.5 ug/ml after 48 hrs by flow cytometry relative to Pam2CAG. Type of test: functional, cell-based. A digest of the protocol: (§4)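 D1 cells were kept in IMDM with 10% heat-decomplemented FCS, penicillin (100 IU/mL), 2 mM L-glutamine and GM-CSF (20 ng/mL). They were seeded at 2×10^5 cells/mL for 48 h, then given fresh medium with compound (DMSO/PBS 2/98) plus polymyxin B, except LPS wells, for 48 h. Cells were harvested in PBS with 2 mM EDTA, stained 20 min at 4 °C and analysed by flow cytometry.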

For test [11], the species on record is Mus musculus. The test can be described thus: Immunostimulatory activity in BALB/c mouse splenocytes assessed as induction of IL-6 secretion after 30 hrs by double-sandwich ELISA. The class given is functional. To be noted: Splenocyte. A digest of the protocol:
as §2

The target in test [12] is Toll-like receptor 2 (Homo sapiens) (UniProt O60603). The test can be described thus: Agonist activity at TLR2 in human THP1-Blue-CD14 cells transfected with pSEAP-NF-kappaB assessed as secreted embryonic alkaline phosphatase activity treated with PC/PG/Chol liposomes formulation after 19 hrs by quanti-blue colorimetric assay. The class given is functional, cell-based. To be noted: THP-1. The procedure, abridged:
as §3

The nature of test [13]: Induction of dendritic cell maturation in mouse D1 cells assessed as upregulation of CD40, CD54, CD80 and CD86 expression at 2.5 ug/ml after 48 hrs by flow cytometry relative to Pam3CAG. Type of test: functional, cell-based. A digest of the protocol: as §4
A general note: A flow cytometer gives signals particle by particle.

The species entered for test [14] is Mus musculus. The test can be described thus: Immunostimulatory activity in BALB/c mouse splenocytes assessed as induction of cell proliferation up to 1000 ng/ml after 3 days by [3H]-thymidine incorporation assay. The class given is functional. To be noted: Splenocyte. A digest of the protocol: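 Spleen cells from female BALB/c mice (2×10^5/well) were cultured with agonist at 0–1000 ng/mL in RPMI 1640 containing 10% FCS, gentamicin, 10 mM HEPES and 0.05 mM 2-mercaptoethanol. [3H]-thymidine was added after 48 h, with harvest 18 h later. Result is a stimulation index (mean cpm stimulated / unstimulated) from triplicate wells.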

Test [15] can be described thus: Induction of dendritic cell maturation in mouse D1 cells assessed as upregulation of CD40, CD54, CD80 and CD86 expression at 2.5 ug/ml after 48 hrs by flow cytometry in presence of polymyxin B. The class given is functional, cell-based. The procedure, abridged:
as §4

The species entered for test [16] is Mus musculus. The test can be described thus: Immunostimulatory activity in BALB/c mouse B cells assessed as induction of cell proliferation after 3 days by [3H]-thymidine incorporation assay. Type of test: functional. A digest of the protocol: as §1
Test [17] addresses Toll-like receptor 2 (Homo sapiens) (UniProt O60603). The test can be described thus: Agonist activity at TLR2 in human THP1-Blue-CD14 cells transfected with pSEAP-NF-kappaB assessed as secreted embryonic alkaline phosphatase activity after 19 hrs by quanti-blue colorimetric assay relative to 10 uM of Pam3CAG. Type of test: functional, cell-based. As to conditions: THP-1. The procedure, abridged:
as §3

Test [18] shares this target. The test can be described thus: Agonist activity at TLR2 in human THP1-Blue-CD14 cells transfected with pSEAP-NF-kappaB assessed as secreted embryonic alkaline phosphatase activity treated with PC/PG/Chol liposomes formulation at 0.1 uM after 19 hrs by quanti-blue colorimetric assay in presence of anti-mTLR2 antibody. The class given is functional, cell-based. As to conditions: THP-1. The procedure, abridged:
(§5)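 TLR2 in THP1-Blue-CD14 cells was neutralised with an anti-mTLR2 monoclonal antibody (100 ng/well) for 10 min before liposome-formulated agonist was added. Cells were incubated 19 h at 37 °C, and SEAP in supernatant was read by Quanti-Blue colorimetry (2 h, 37 °C, OD 595 nm). Activity was compared with cells lacking antibody; triplicates.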

Test [19] shares this target. The test can be described thus: Agonist activity at TLR2 in human THP1-Blue-CD14 cells transfected with pSEAP-NF-kappaB assessed as secreted embryonic alkaline phosphatase activity treated with PC/PG/Chol liposomes formulation at 10 uM after 19 hrs by quanti-blue colorimetric assay in presence of anti-mTLR2 antibody. The class given is functional, cell-based. As to conditions: THP-1. A digest of the protocol: as §5

Chain of Toll-like receptor 2 (Homo sapiens) (O60603 whole entry): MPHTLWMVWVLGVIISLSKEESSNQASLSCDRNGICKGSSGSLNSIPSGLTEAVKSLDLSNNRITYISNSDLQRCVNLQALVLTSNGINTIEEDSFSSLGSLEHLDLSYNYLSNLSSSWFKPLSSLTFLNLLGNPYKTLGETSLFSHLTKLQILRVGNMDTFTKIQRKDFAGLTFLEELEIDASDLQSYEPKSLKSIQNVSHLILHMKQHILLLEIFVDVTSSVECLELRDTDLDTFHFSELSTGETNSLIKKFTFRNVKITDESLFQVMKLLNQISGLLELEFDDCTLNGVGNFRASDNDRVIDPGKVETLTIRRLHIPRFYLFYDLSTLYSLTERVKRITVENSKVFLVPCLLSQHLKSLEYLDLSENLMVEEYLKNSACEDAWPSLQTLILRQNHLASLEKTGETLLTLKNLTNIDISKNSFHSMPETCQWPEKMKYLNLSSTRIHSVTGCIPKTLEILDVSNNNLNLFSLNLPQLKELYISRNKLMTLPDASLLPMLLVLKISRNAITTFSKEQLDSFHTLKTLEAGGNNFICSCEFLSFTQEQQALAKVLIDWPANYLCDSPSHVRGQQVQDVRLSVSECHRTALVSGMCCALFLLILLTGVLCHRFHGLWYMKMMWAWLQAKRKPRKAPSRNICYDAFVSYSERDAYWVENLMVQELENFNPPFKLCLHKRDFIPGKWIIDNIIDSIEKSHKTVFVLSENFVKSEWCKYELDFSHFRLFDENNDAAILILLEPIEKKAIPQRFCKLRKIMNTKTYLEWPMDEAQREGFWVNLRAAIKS

Turning to `CCCCCCCCCCCCCCCC(=O)OC[C@H](CSC[C@H](N)C(=O)NCCO[C@H]1O[C@H](CO)[C@H](O)[C@H](O)[C@H]1O)OC(=O)CCCCCCCCCCCCCCC`, the result in test [1], in [3], in test [4], in test [5], in test [7] and in [8] was Active. Further, the outcome in [10], in [12], in test [13], in [14], in test [15] and in test [18] was Active. For the same molecule, the result in test [2] and in test [9] was inactive. Besides, the Activity entry in test [6], in test [11] and in test [16] was “Dose-dependent effect” in each case. The fold change (FC) in test [17] is 100.

As to `CCCCCCCCCCCCCCCC(=O)OC[C@H](CSC[C@H](N)C(=O)N[C@@H](C)C(=O)NCC(=O)O)OC(=O)CCCCCCCCCCCCCCC`, the result in [1], in [4], in [7], in [12], in [14] and in [15] was Active. Further, the result in [18] was Active. The result in test [2] and in [9] was inactive. The Activity entry in test [6], in test [11] and in test [16] was “Dose-dependent effect” each time.

Consider `CCCCCCCCCCCCCCCC(=O)OC[C@H](CSC[C@H](N)C(=O)NCCO[C@H]1O[C@@H]([C@H](O)CO)[C@H](O)[C@H]1O)OC(=O)CCCCCCCCCCCCCCC`, for which the outcome in [1], in test [3], in test [4], in test [5], in test [7] and in test [8] was Active. The result in [10], in test [12], in test [13], in test [14], in [15] and in [18] was Active. Further, the outcome in test [2] and in test [9] was inactive. Also, the Activity result in [6], in [11] and in [16] was “Dose-dependent effect” throughout. Besides, the fold change (FC) in test [17] was determined as 100.

Turning to `CCCCCCCCCCCCCCCC(=O)N[C@@H](CSC[C@@H](COC(=O)CCCCCCCCCCCCCCC)OC(=O)CCCCCCCCCCCCCCC)C(=O)N[C@@H](C)C(=O)NCC(=O)O`, the result in [1], in test [4], in test [7], in test [12], in test [14] and in test [15] was Active. For the same molecule, the outcome in test [2], in test [9] and in test [19] was inactive. The Activity entry in test [6], in test [11] and in [16] was “Dose-dependent effect” in each case.
